Experiments:
Assay type in all cases: biochemical
human α-glucosidase GAA [1] = biological target: T1, human α-glucosidase GAA (Homo sapiens, UniProt P10253); test: In vitro apparent IC50, recombinant GAA
In short: (§1)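 The enzyme source was GBA2-overexpressing HEK293T lysate or recombinant human GAA. It was preincubated 30 min at 37 °C with a range of test compound concentrations, then transferred into 4-MU glucoside substrate mixture to measure residual activity. Quenched with 1 M NaOH–glycine pH 10.3; 4-MU fluorescence at λex 366/λem 445 nm. Apparent IC50 is the mean of three technical replicates.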

human β-glucosidase GBA1 [2] = biological target: T2, human β-glucosidase GBA1 (Homo sapiens, UniProt P04062, R534H); test: Inhibition kinetics, recombinant GBA1, 2,4-DNP-β-Glc; settings: irreversible inhibition, 37 °C, pH 5.2
T2 sequence (P04062 40-536 R534H): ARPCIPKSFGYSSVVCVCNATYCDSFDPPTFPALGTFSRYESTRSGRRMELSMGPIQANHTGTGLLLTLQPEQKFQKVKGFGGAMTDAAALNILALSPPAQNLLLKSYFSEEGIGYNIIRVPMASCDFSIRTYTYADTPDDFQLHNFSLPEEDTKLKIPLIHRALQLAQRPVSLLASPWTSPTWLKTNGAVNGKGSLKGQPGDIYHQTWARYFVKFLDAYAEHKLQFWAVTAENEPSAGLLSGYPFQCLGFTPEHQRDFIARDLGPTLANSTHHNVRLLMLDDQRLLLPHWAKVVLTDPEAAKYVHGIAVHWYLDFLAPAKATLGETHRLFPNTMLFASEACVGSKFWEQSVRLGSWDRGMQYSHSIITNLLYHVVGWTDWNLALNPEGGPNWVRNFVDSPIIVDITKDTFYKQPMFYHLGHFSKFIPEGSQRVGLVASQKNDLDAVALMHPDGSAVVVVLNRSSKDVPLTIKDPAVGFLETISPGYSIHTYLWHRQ
In short: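 Recombinant human GBA1 preincubated with test compound for 0.5–8 min (fast inhibitors) or 0.5–360 min (slow), then added to 2,4-DNP-Glc. Residual rate taken from 400 nm absorbance versus a no-inhibitor control. kobs is the slope of −ln V/V0 versus time; kinact and KI come from a hyperbolic fit of kobs versus [I]. For fast inhibition (>50% after 30 s), kinact/KI is the linear slope at [I] ≪ KI.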

GBA2 = biological target: T3, GBA2 (Homo sapiens, UniProt Q9HCG7); test: In vitro apparent IC50, GBA2 overexpressing HEK293T lysate, 4-MU-β-Glc
T3 sequence (Q9HCG7 1-927): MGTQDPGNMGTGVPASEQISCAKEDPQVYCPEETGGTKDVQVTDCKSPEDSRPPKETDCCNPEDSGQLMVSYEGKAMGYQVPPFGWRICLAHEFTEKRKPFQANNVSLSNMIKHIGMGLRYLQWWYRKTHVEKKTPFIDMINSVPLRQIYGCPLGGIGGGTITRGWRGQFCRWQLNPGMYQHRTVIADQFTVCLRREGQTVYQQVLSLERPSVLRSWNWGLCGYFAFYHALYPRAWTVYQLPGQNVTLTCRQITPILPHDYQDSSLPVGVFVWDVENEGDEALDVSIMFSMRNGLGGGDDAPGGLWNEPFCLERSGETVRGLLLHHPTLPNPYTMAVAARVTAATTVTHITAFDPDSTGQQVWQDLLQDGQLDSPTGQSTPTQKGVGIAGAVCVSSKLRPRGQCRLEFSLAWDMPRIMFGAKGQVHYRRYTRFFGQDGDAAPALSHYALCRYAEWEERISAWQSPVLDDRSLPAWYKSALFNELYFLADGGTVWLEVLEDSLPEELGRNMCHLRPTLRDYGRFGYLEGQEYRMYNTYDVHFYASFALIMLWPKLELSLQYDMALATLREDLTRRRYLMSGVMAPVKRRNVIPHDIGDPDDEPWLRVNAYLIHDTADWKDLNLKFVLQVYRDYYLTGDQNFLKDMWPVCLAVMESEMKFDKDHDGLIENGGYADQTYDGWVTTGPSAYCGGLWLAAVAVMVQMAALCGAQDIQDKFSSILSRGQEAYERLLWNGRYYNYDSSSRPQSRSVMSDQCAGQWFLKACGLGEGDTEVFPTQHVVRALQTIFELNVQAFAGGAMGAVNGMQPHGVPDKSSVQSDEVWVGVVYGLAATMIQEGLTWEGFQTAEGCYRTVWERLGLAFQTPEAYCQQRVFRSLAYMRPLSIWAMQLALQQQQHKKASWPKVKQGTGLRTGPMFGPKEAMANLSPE
In short: as §1

human α-glucosidase GAA [3] = biological target: T1, human α-glucosidase GAA; test: Inhibition kinetics, recombinant GAA, 2,4-DNP-α-Glc
human β-glucosidase GBA1 [4] = biological target: T2, human β-glucosidase GBA1; test: In vitro apparent IC50, recombinant GBA1
In short: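 Recombinant human GBA1 (Cerezyme) preincubated with a range of test compound concentrations for 30 min at 37 °C, then added to 4-MU-Glc substrate mixture to measure residual activity. Reaction quenched with 1 M NaOH–glycine (pH 10.3); 4-MU fluorescence read at λEX 366 / λEM 445 nm. Apparent IC50 is the mean of three technical replicates.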

With `OC[C@@H]1[C@@H](O)[C@H](O)[C@@H](O)[C@@H]2O[C@H]12` [Compound 1, cyclophellitol, reference compound] the IC50 (human α-glucosidase GAA [1]) was over 100 µM, the “β-glucosidase GBA1 kinact” value (human β-glucosidase GBA1 [2]) was 0.72 min^–1 and the IC50 (GBA2) was 0.139 ± 0.06 µM. The Ki (human α-glucosidase GAA [3]) was over 500 µM and the IC50 (human β-glucosidase GBA1 [4]) was 0.165 ± 0.004 µM.

— publication PMC5532717 (ACS Central Science, 2017)
